Assay [1] in a line: Displacement of [3H]DAMGO from mu opioid receptor in dog brain after 90 mins by scintillation counting. Further details: species or system Canis lupus familiaris.
A short description of assay [2]: Displacement of [3H]DPDPE from delta opioid receptor in dog brain after 90 mins by scintillation counting. Further details: species or system Canis lupus familiaris. (Displacement assays read how much labelled ligand stays bound in the presence of the test substance.)
Assay [3] is described as follows: Displacement of [3H]U-69,593 from kappa opioid receptor in dog brain after 90 mins by scintillation counting. Further details: species or system Canis lupus familiaris.
The target of assay [4] is Mu-type opioid receptor (Cavia porcellus) (UniProt P97266). As to the kind of experiment: Antagonist activity at mu opioid receptor in guinea pig longitudinal muscle myenteric plexus assessed as inhibition of DAMGO-induced twitch tension at 1 uM after 10 mins. It is filed as functional. The procedure, abridged:
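Isolated guinea-pig myenteric plexus-longitudinal muscle was stimulated electrically at 0.1 Hz with a 1 ms pulse width at supramaximal voltage, then washed and rested for 20 min. Kappa antagonist nor-binaltorphimine (1 µM, 10 min) and captopril (1 µM) were added. Test compound was added once twitches plateaued, and 10 min later a cumulative DAMGO dose response was built (3 min contact, 1 min recording per concentration).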

In assay [5] the target is T1, Mu-type opioid receptor (Homo sapiens, UniProt P35372). Nature of the assay: Antagonist activity at human mu opioid receptor by GTP-gamma S binding assay. A general note: GTPγS resists hydrolysis and so accumulates on activated G proteins.
T1 sequence (P35372 whole entry): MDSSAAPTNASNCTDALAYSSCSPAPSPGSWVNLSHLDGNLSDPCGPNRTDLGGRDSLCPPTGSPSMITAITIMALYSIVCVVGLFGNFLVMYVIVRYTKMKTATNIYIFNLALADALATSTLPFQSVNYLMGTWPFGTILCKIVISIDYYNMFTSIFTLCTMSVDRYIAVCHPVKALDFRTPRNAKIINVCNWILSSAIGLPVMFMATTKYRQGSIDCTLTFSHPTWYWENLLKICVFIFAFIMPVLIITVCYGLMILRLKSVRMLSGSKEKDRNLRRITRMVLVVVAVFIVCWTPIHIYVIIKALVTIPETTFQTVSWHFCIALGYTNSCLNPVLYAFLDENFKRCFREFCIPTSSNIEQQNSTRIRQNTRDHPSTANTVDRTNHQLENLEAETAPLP
Assay [6] addresses T1, Mu-type opioid receptor. Nature of the assay: Displacement of [3H]DAMGO from human mu opioid receptor. In a few lines: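 Human μ receptor filter-binding assay using [3H]DAMGO as the radioligand; Ki derived from displacement.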

Sequence of Mu-type opioid receptor (Cavia porcellus) (P97266 whole entry): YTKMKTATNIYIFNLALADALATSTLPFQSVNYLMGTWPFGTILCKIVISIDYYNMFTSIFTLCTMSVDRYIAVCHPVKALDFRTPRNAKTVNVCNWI

For `CCCCCCN1C[C@@H]2[C@H](C1)[C@@]2(CCC)c1cccc(NS(C)(=O)=O)c1`, the Ki (usually the dissociation constant of the complex between target and ligand, obtained from inhibition or displacement) in assay [1] is 10 nM; in assay [2] it was 66 nM; in assay [3] it was 328 nM. In assay [4], the inhibition (in general, the share of the control response that was lost under treatment) was less than 10%.

On to `CCCCCCN1C[C@@H]2[C@H](C1)[C@@]2(CC)c1cccc(NS(C)(=O)=O)c1`, for which the values for the Ki in assay [1], in assay [2] and in assay [3] were 50 nM, more than 10000 nM and 1340 nM, respectively.

For `CCCCCCN1C[C@@H]2[C@H](C1)[C@]2(c1cccc(NS(C)(=O)=O)c1)C(C)C`, the Ki came out at 3 nM in assay [1], 308 nM in assay [2] and 48 nM in assay [3]. The inhibition in assay [4] came to 32%.

Regarding `CCCCCCN1C[C@@H]2[C@H](C1)[C@@]2(C)c1cccc(NS(=O)(=O)c2cccnc2)c1`, the Ki in assay [1] is 71 nM; in assay [2] it was more than 10000 nM; in assay [3], 1530 nM.

As to `CCS(=O)(=O)Nc1cccc([C@@]2(C)[C@@H]3CN(CCCc4ccccc4)C[C@@H]32)c1`, the figures for the inhibition constant Ki in assay [1], in assay [2] and in assay [3] were 37 nM, 2900 nM and 219 nM, respectively.

As for `CCCCCCN1C[C@@H]2[C@H](C1)[C@@]2(C)c1cccc(NS(=O)(=O)CCC)c1`, the Ki is 104 nM in assay [1], more than 10000 nM in assay [2] and 1330 nM in assay [3].

Turning to `CCCCCCN1C[C@@H]2[C@H](C1)[C@@]2(C)c1cccc(NS(C)(=O)=O)c1`, the Ki was found to be 14 nM in assay [1], 869 nM in assay [2] and 270 nM in assay [3]. In assay [4], the inhibition is less than 10%.

With `CCCCCCN1C[C@@H]2[C@H](C1)[C@@]2(C)c1cccc(NS(=O)(=O)CCOC)c1`, the Ki in assay [1] is 10 nM; in assay [2] it was 464 nM; in assay [3], 172 nM. Moreover, in assay [4], the inhibition is more than 10%.

Regarding `CC[C@]1(c2cccc(NS(C)(=O)=O)c2)[C@@H]2CN(CC(O)Cc3ccccc3)C[C@@H]21` (stereo not given in full), the Ki came out at 2.6 nM in assay [1]; 595 nM in assay [2]; 70 nM in assay [3]; 2.5 nM on Mu-type opioid receptor [5]; 6.6 nM on Mu-type opioid receptor [6].

Regarding `C[C@]1(c2cccc(NS(C)(=O)=O)c2)[C@@H]2CN(CCCc3ccccc3)C[C@@H]21`, the Ki in assay [1] was found to be 4.1 nM; in assay [2], 183 nM; in assay [3], 94 nM; on Mu-type opioid receptor [5], 3.5 nM. Further, in assay [4], the inhibition was less than 10%.

Turning to `C[C@]1(c2cccc(NS(C)(=O)=O)c2)[C@@H]2CN(CC3Cc4ccccc4C3)C[C@@H]21`, the Ki in assay [1] stood at 0.55 nM; in assay [2], 384 nM; in assay [3], 51 nM; at Mu-type opioid receptor [5], 0.3 nM; on Mu-type opioid receptor [6], 0.81 nM. Also, the inhibition in assay [4] was less than 10%.

Consider `CCCCCCN1C[C@@H]2[C@H](C1)[C@@]2(C)c1cccc(NS(=O)(=O)C(C)C)c1`, for which the Ki in assay [1] was 14 nM; in assay [2], 1580 nM; in assay [3], 791 nM. Further, the inhibition in assay [4] is 18%.

As for `CC[C@]1(c2cccc(NS(C)(=O)=O)c2)[C@@H]2CN(CCCc3ccccc3)C[C@@H]21`, the results for the Ki in assay [1], in assay [2] and in assay [3] were 1.5 nM, 79 nM and 67 nM, respectively. Also, in assay [4], the inhibition was less than 10%.

As for `CC[C@]1(c2cccc(NS(C)(=O)=O)c2)[C@@H]2CN(CC3Cc4ccccc4C3)C[C@@H]21`, the Ki in assay [1] worked out at 0.2 nM; in assay [2], 29 nM; in assay [3] it was 22 nM.

For the compound `CC[C@]1(c2cccc(NS(C)(=O)=O)c2)[C@@H]2CN(CC3Cc4ccccc4C3O)C[C@@H]21` (stereo not given in full), the Ki in assay [1] amounted to 0.07 nM; in assay [2], 19 nM; in assay [3], 4.5 nM; on Mu-type opioid receptor [5], 0.08 nM; at Mu-type opioid receptor [6], 0.1 nM.

The record behind these values is ChEMBL document CHEMBL1955785, “SAR and biological evaluation of 3-azabicyclo[3.1.0]hexane derivatives as μ opioid ligands” (Bioorg Med Chem Lett, 2012).
